UCH37 DUB inh – human UCH37 deubiquitinating enzyme inhibition; Q9Y5K5; purified proteasome/UCH37, Ub-AMC cleavage fluorescence; inhibition, % (concentration not given with the values); 330,000 compounds, 0.33% hits;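 active = mean inhibition over replicate wells above about 20%, limit read from the data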;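 also: 0% = compound-free wells with enzyme and 100% = wells lacking proteasome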
Target sequence (Q9Y5K5 whole entry, looked up): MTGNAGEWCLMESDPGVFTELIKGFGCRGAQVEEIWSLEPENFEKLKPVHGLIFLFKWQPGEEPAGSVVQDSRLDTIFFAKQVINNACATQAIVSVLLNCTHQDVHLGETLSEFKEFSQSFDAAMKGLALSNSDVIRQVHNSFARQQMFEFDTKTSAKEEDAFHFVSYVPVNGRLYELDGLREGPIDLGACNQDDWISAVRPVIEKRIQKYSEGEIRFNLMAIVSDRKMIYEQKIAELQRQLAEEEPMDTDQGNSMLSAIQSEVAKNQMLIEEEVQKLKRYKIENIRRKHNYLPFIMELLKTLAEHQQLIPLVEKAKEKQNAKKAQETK
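Test system – human UCH37 enzyme supplied as purified proteasome complex · Incubation – 30 min preincubation with enzyme, 25 min cleavage at room temperature · Detection – AMC fluorescence from Ub-AMC cleavage, excitation 355 nm, emission 460 nm · Benchmarks – no-proteasome wells (full inhibition) and compound-free wells (no inhibition)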
DAGLB inh – diacylglycerol lipase beta (human) inhibition. inhibition, % at 5.17 µM. AID 504411. 340,000 compounds, 0.059% hits. HEK293T DAGLB membrane lysate, EnzChek fluorogenic substrate; in the data active = inhibition above about 34%;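 also: 0% = enzyme with vehicle and 100% = wells lacking enzyme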
CTSL1 counter – cathepsin L1 inhibition, PFM18AAP counter-screen; recombinant F. hepatica cathepsin L1, Z-Leu-Arg-MCA fluorescence; 300,000 compounds, 0.49% hits; inhibition, % at 5.96 µM;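 active = inhibition above the mean of all tested compounds plus 3 SD, set per screening campaign, cut at about 17% in these data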;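 also: 0% = plate median of test compound wells and 100% = 1 µM Z-Phe-Ala-diazomethylketone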
CendR NRP1 mod – alters CendR peptide binding to human NRP-1; 360,000 compounds, 0.85% hits; inhibition, % at 25 µM; FAM-RPARPAR peptide binding to NRP-1, fluorescence polarization; O14786;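 active = inhibition or corrected inhibition above about 18%, plus a signal ratio from 0.5 to 1.5, limit read from the data, passing the limit was not always enough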
MT1-MMP act inh – inhibitors of human MT1-MMP activation; P50281; HT1080 RFP-PRO-GFP cells, GFP/RFP ratio fluorescence, overnight; percent of plate control window, DMSO zero; GFP/RFP ratio change, % at 20 µM; 360,000 compounds, 0.061% hits; AID 651647;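 active = GFP/RFP ratio change of at least 30% with cell ATP level not reduced by more than half and red fluorescence within 50% of control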
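Assay system – RFP-PRO-GFP reporter HT1080 cells · Compound dosing – single dose of 20 µM compound, 1% DMSO final · Incubation – overnight compound exposure at 37 °C · Measure – GFP/RFP fluorescence ratio · Benchmarks – DMSO wells and RFP-L50D-GFP cells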
* = called active by the depositor; i = inactive; . = not tested or not shown. A selection: hits, their analogues and other compounds. The true share with any hit is near 1.5%.

SMILES	UCH37 DUB inh	DAGLB inh	CTSL1 counter	CendR NRP1 mod	MT1-MMP act inh
Cc1ccc(C(=O)c2c(NC(=O)CSc3nnc(N)s3)sc3c2CCCC3)cc1	8	4	-1	33*	1
CCOC(=O)c1c(N=CN(C)C)sc(C=NNc2ccccc2)c1-c1ccc(Cl)cc1	-1	.	.	.	.
CC(/C=C1\SC(=S)N(CCC(=O)Nc2cccc(C(=O)O)c2)C1=O)=C\c1ccccc1	22*	9	6	-162	1
Cc1cc(C(=O)CCl)c(C)n1CCc1ccccc1	6	.	17*	.	.
c1cc2c(cc1Cn1cnnn1)OCO2	-1	-3	-1	22*	-2
CC(C)(C)CC(=O)Nc1ccc(C(N)=O)cc1	2	-1	-4	26*	-2
COCC(=O)NN=Cc1ccc(OC/C=C/c2ccccc2)c(OC)c1	-6	.	.	.	.
COc1ccccc1N1CCN(CC(O)=C(C#N)c2nc(-c3ccccc3)cs2)CC1	3	.	.	.	.
Cc1ccc(S(=O)(=O)/N=C2/C=C(Sc3ncn[nH]3)C(=O)c3ccccc32)cc1	.	-13	107*	13	-105
O=C(C1CCN(S(=O)(=O)c2ccc(Br)s2)CC1)N1CCc2ccccc21	1	-9	1	43*	-1
Oc1ccccc1-c1ccn[nH]1	1	-4	.	32*	2
CC12CCC(=O)N1C(C(=O)NCCc1ccccc1)CS2 (stereo not drawn)	0	0	.	25*	1
Cc1ccc(C(=O)Oc2oc(-c3ccccc3)nc2C=Nc2ccc(N(C)C)cc2)cc1	7	2	10	-3	-1
O=C1c2cc(CO)cc(O)c2C(=O)c2c(O[C@@H]3OC(CO)[C@@H](O)[C@@H](O)[C@@H]3O)cccc21 (stereo partly drawn)	3	-2	-1	-5	-1
CC(=O)NC(c1cccc(F)c1)c1nc(-c2cccc(C(=O)O)c2)cs1 (stereo not drawn)	.	.	.	4	-1
Cc1cccc(C)c1-n1c(C)cc(C=NNC(=O)CC(=O)NC2CCCCC2)c1C	6	.	.	.	.
COc1ccc(C(=O)Oc2cc(C=NNS(=O)(=O)c3ccc(C)cc3)ccc2OC)cc1	-1	.	.	.	.
COC(=O)C(C(C)=O)C1=CC(=NS(=O)(=O)c2ccc(C)cc2)c2ccccc2C1=O (stereo not drawn)	0	.	.	.	.
CCOc1ccc(N2C(=O)CC(N3CCN(c4ccc(Cl)cc4)CC3)C2=O)cc1 (stereo not drawn)	8	1	1	22*	-2
COc1ccc(-c2nn(-c3ccccc3)cc2C=NNc2ccccn2)cc1OC	-9	.	.	.	.
CSc1sccc1C=NO	3	.	.	.	.
CCOc1ccccc1NC(=O)C(=O)NN=Cc1ccc([N+](=O)[O-])cc1	12	.	.	.	.
Cc1ccc(NN=C(Sc2nnnn2-c2ccccc2)C(=O)c2ccccc2)cc1	2	.	.	.	.
COC(=O)C1N[C@@H]([C@@H](NC(=O)COc2ccccc2)C(=O)NCc2ccccc2)SC1(C)C (stereo partly drawn)	4	2	-4	32*	-2
Cn1c(NN=Cc2c[nH]c3ccccc23)nc2ccccc21	3	.	.	.	.
SMILES	UCH37 DUB inh	DAGLB inh	CTSL1 counter	CendR NRP1 mod	MT1-MMP act inh
O=C1C=C(Nc2ccccc2)C(=O)c2ccccc21	6	26	2	0	24
Nc1nonc1-n1nnc(C(=O)NN=Cc2ccccc2F)c1-c1cccs1	2	.	.	.	.
Cc1ccc(-c2nnn(CC(=O)N(c3cccc(F)c3)C(C(=O)NC(C)(C)C)c3ccco3)n2)o1 (stereo not drawn)	-1	-2	-1	44*	0
N#Cc1ccc(OCC(=O)NN=C2CCc3ccccc32)cc1	-1	.	.	.	.
OCC(O)C=NNc1nc(N2CCCCC2)nc(N2CCCCC2)n1 (stereo not drawn)	4	.	.	.	.
CC(C)C(NS(=O)(=O)c1cccs1)C(=O)NCCN1CCN(c2ccccc2)CC1 (stereo not drawn)	1	3	48*	6	-3
COCCN1C=C2C(=O)C(C)(OC(=O)c3cccs3)C(=O)C=C2C=C1CCCC(=O)OC (stereo not drawn)	3	1	7	3	0
COC(=O)c1cccc2c1NC(=O)C2=O	13	1	17*	5	0
O=c1c(-c2ccc(O)cc2)coc2c([C@@H]3O[C@H](CO)[C@@H](O)[C@H](O)[C@H]3O)c(O)ccc12	3	-3	.	24*	-3
Cc1cc(C)nc(NN=Cc2cc3c(cc2[N+](=O)[O-])OCO3)n1	5	.	.	.	.
Cc1ccc(-n2c(SCC(=O)N3CCOCC3)nc(O)c(Cc3ccccc3)c2=O)cc1	2	-1	1	3	-5
